Experiments:
Hepatocyte = assay: Cytotoxicity against mouse primary hepatocytes assessed as fold change in capase3/7 activity by Caspase-Glo 3/7 assay relative to DMSO; assay type: cell-based
HEK293 = assay: Cytotoxicity against HEK293 cells assessed as fold change in capase3/7 activity by Caspase-Glo 3/7 assay relative to DMSO; assay type: cell-based; conditions: human
CYP2D6 = CYP2D6 (Homo sapiens, UniProt P10635); assay: Inhibition of human microsomal CYP2D6 at 10 uM after 3 mins by single quad LC/MS analysis; assay type: ADME; conditions: microsomes
[1] = Drug metabolism in human microsomes at 4 uM after 30 mins by single quad LC/MS analysis; assay type: ADME, Microsome; conditions: read-out: Drug metabolism
[2] = Drug metabolism in mouse microsomes at 4 uM after 30 mins by single quad LC/MS analysis; assay type: ADME, Microsome; conditions: read-out: Drug metabolism
CYP3A4 = CYP3A4 (Homo sapiens, UniProt P08684); assay: Inhibition of human microsomal CYP3A4 at 10 uM after 3 mins by single quad LC/MS analysis; assay type: ADME; conditions: microsomes
CYP2C9 = CYP2C9 (Homo sapiens, UniProt P11712); assay: Inhibition of human microsomal CYP2C9 at 10 uM after 10 mins by single quad LC/MS analysis; assay type: ADME; conditions: microsomes
[3] = Suppression of high glucose stimulated insulin secretion in mouse pancreatic islets at 200 uM treated for 24 hrs followed by glucose stimulation for 20 mins by HTRF assay relative to control; assay type: ADME, cell-based; conditions: pancreatic islet
Procedure, shortened: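 Mouse islet screening assay in high-glucose (20 mM) medium with compounds at 200 µM. Insulin secretion is expressed as fold change relative to vehicle. Mean of n = 4 experiments with SEM; significance by Student's t-test, p ≤ 0.05.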

[4] = Suppression of glucose stimulated insulin secretion in mouse pancreatic islet at 200 uM incubated for 24 hrs followed by glucose stimulation for 20 mins by HTRF assay relative to control
[5] = Effect on insulin content in KCl-stimulated mouse pancreatic islet at 200 uM incubated for 24 hrs followed by KCl stimulation for 20 mins by HTRF assay; assay type: ADME, cell-based
Procedure, shortened: (§1)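 Mouse islets treated with compounds at 200 µM. Insulin secretion was then measured under low- and high-glucose GSIS conditions and under KCl stimulation, and intracellular insulin content was measured. Mean of n = 4-5 experiments with SEM.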

[6] = Effect on insulin content in glucose-stimulated mouse pancreatic islet at 200 uM incubated for 24 hrs followed by glucose stimulation for 20 mins by HTRF assay; assay type: ADME, cell-based; procedure, shortened: as §1
[7] = Suppression of KCl-stimulated insulin secretion in mouse pancreatic islet at 200 uM incubated for 24 hrs followed by KCl stimulation for 20 mins by HTRF assay; assay type: ADME, cell-based; procedure, shortened: as §1
[8] = Suppression of glucose-stimulated insulin secretion in mouse pancreatic islet at 200 uM incubated for 24 hrs followed by glucose stimulation for 20 mins by HTRF assay; assay type: ADME, cell-based; procedure, shortened: as §1
[9] = Passive permeability in MDCK cells; assay type: ADME, cell-based, Canis lupus familiaris; conditions: dog

Sequence of CYP3A4 (P08684 whole entry): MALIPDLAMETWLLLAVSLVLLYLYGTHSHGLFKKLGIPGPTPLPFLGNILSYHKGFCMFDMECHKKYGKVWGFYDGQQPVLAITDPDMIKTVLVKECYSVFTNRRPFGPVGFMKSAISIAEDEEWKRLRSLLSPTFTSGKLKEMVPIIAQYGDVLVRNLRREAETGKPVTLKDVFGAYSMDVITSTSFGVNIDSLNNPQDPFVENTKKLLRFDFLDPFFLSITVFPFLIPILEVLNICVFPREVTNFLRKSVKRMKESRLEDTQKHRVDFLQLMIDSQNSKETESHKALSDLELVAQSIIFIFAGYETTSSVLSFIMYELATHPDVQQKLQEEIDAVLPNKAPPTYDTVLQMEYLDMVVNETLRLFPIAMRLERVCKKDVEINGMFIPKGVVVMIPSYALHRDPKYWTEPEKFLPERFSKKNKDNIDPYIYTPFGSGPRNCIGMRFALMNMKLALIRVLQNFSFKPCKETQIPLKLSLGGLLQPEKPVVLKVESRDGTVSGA
Sequence of CYP2D6 (P10635 whole entry): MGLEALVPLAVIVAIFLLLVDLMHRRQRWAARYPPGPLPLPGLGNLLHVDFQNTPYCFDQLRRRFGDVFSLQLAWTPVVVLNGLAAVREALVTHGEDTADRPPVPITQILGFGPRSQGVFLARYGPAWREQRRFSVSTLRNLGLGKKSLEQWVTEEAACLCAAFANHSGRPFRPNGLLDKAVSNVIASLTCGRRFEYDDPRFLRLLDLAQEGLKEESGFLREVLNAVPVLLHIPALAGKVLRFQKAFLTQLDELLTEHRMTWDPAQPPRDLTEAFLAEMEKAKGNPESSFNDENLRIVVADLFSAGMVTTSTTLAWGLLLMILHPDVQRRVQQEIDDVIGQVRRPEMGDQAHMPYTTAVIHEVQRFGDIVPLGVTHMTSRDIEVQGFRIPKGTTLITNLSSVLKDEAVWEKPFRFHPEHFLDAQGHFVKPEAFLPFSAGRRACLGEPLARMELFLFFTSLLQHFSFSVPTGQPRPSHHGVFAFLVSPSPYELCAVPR
Sequence of CYP2C9 (P11712 whole entry): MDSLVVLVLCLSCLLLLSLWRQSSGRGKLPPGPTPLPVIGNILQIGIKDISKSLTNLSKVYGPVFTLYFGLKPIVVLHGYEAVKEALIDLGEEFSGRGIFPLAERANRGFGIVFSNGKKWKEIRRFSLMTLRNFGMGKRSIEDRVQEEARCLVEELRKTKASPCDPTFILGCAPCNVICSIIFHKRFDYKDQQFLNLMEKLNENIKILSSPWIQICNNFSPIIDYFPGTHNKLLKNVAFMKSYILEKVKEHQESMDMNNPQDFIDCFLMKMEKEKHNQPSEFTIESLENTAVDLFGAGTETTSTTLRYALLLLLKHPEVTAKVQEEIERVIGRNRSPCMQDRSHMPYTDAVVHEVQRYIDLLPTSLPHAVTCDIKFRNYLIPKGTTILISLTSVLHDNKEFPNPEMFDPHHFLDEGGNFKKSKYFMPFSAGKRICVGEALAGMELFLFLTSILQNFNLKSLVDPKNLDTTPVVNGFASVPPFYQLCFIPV

Row | Compound | fold change (FC) (Hepatocyte) | fold change (FC) (HEK293) | inhibition at 0.05 h, 10 µM (CYP2D6) [%] | metabolised at 0.5 h, 4 µM [1] [%] | metabolised at 0.5 h, 4 µM [2] [%] | inhibition at 0.05 h, 10 µM (CYP3A4) [%] | inhibition at 10 min, 10 µM (CYP2C9) [%] | Activity [3] | Activity [4] | Activity [5] | Activity [6] | Activity [7] | Activity [8] | permeability [9]
1 | CCC(=O)c1oc(CCC(=O)OC)c(C(=O)OC)c1C | 1.5 | 1 to 1.1 | – | – | – | – | – | – | – | – | – | – | – | –
2 | COC(=O)CCc1oc(C)c(C)c1C(=O)OC | 0.8 | 1 to 1.1 | 12 | 0 | 16 | 22 | 3 | – | – | – | – | – | – | –
3 | CCCc1oc(CCC(=O)O)cc1C | 0.7 | 0.9 to 1 | 0 | 0 | 20 | 3 | 9 | – | – | – | – | – | – | –
4 | CCC[C@H]1C[C@H](C(=O)O)[C@@H](CCC(=O)O)O1 | 2 | 1 to 1.2 | – | – | – | – | – | – | – | – | – | – | – | –
5 | CCCc1oc(CCC(=O)O)c(C(=O)O)c1CCC | 1.6 to 1.8 | 1 | 0 | 3 | 7 | 0 | 0 | Toxic | – | – | – | – | – | –
6 | CCCCCc1oc(CCC(=O)OC)c(C(=O)OC)c1C | 1 to 1.2 | 1 to 1.2 | 28 | 49 | 60 | 59 | 27 | Non-Toxic | Non-Toxic | – | – | – | – | –
7 | CCCc1oc(C(=O)O)c(C)c1C | 2.2 | 1 to 1.2 | 0 | 20 | 0 | 0 | 0 | – | – | – | – | – | – | –
8 | CCCc1oc(CCC(C)=O)c(C(C)=O)c1C | 0.3 | 0.9 | 0 | – | – | 21 | 0 | – | – | – | – | – | – | –
9 | CCCC1(O)OC(O)(CCC(=O)O)C(C(=O)O)=C1C (centres undefined) | 0.9 | 1 to 1.1 | – | – | – | – | – | Non-Toxic | Non-Toxic | Non-Toxic | Non-Toxic | Non-Toxic | Non-Toxic | –
10 | CCCc1oc(CCC(=O)OC)c(C(=O)OC)c1CCC | 0.8 to 0.9 | 1 to 1.1 | – | – | – | – | – | – | – | – | – | – | – | –
11 | CCC[C@H]1C[C@H](C(=O)OC)[C@@H](CCC(=O)OC)O1 | 1.3 | 1 to 1.1 | – | – | – | – | – | – | – | – | – | – | – | –
12 | Cc1c(CCOCc2ccccc2)oc(CCC(=O)O)c1C(=O)O | 1.4 | 1.1 | – | – | – | – | – | – | – | – | – | – | – | –
13 | CCc1oc(CCC(=O)O)c(C(=O)O)c1CC | 1.1 | 1 | 3 | 0 | 21 | 0 | 17 | Non-Toxic | – | – | – | – | – | Impermeable
14 | CCCCCc1oc(CCC(=O)O)c(C(=O)O)c1C | 1.2 to 1.5 | 1 | 3 | 5 | 7 | 3 | 9 | Toxic | Toxic | – | – | – | – | –
15 | CCCc1oc(CCCO)c(C(=O)O)c1C | 0.6 | 1 | 2 | 10 | 9 | 2 | 3 | Non-Toxic | Non-Toxic | – | – | – | – | –
16 | CCCC1(O)OC(O)(CCC(=O)OC)C(C(=O)OC)=C1C (centres undefined) | 0.3 | 0.9 to 1 | – | – | – | – | – | Non-Toxic | Non-Toxic | – | – | – | – | –
17 | COC(=O)CCc1oc2c(c1C(=O)OC)CCCC2 | 0.4 | 1 to 1.1 | 20 | 16 | 76 | 48 | 2 | Toxic | Toxic | – | – | – | – | –
18 | CCCc1oc(CCC)c(C(=O)O)c1C | 1.4 | 1 to 2 | 5 | 21 | 51 | 13 | 18 | – | – | – | – | – | – | –
19 | CCc1oc(CCC(=O)OC)c(C(=O)OC)c1CC | 0.9 to 1 | 0.9 to 1 | – | – | – | – | – | Toxic | – | Toxic | Toxic | Toxic | Toxic | –
20 | CCCc1oc(CCCO)c(C(=O)OC)c1C | 0.6 | 1 to 1.1 | 0 | 100 | 100 | 0 | 0 | – | – | – | – | – | – | –
21 | Cc1oc(CCC(=O)O)c(C(=O)O)c1C | 2 | 0.8 to 1 | – | – | – | – | – | – | – | – | – | – | – | –
22 | CCC(=O)c1oc(CCC(=O)O)c(C(=O)O)c1C | 1.1 | 1 to 1.1 | 11 | – | – | 3 | 10 | – | – | – | – | – | – | –

From ChEMBL document CHEMBL4004837, “Synthesis and Characterization of Urofuranoic Acids: In Vivo Metabolism of 2-(2-Carboxyethyl)-4-methyl-5-propylfuran-3-carboxylic Acid (CMPF) and Effects on in Vitro Insulin Secretion” (J Med Chem, 2017)
